Experimental data as given in ChEMBL document CHEMBL1148752, “Dopamine/serotonin receptor ligands. 16.(1) Expanding dibenz[d,g]azecines to 11- and 12-membered homologues. Interaction with dopamine D(1)-D(5) receptors” (J Med Chem, 2007).

Experiments:
D(3) dopamine receptor = D(3) dopamine receptor (Homo sapiens, UniProt P35462); assay: Displacement of [3H]spiperone from human dopamine D3 receptor expressed in CHO cells; format: cell-based
Procedure, shortened: (§1)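 Competition binding at cloned human receptors of the D2 family with [3H]spiperone as radioligand; test ligand displacement expressed as Ki.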

D(2) dopamine receptor = D(2) dopamine receptor (Homo sapiens, UniProt P14416); assay: Displacement of [3H]spiperone from human dopamine D2L receptor expressed in HEK293 cells; format: cell-based; procedure, shortened: as §1
D(1B) dopamine receptor = D(1B) dopamine receptor (Homo sapiens, UniProt P21918); assay: Displacement of [3H]SCH 23390 from human dopamine D5 receptor expressed in HEK293 cells; format: cell-based
D(4) dopamine receptor = target: T1, D(4) dopamine receptor (Homo sapiens, UniProt P21917); assay: Displacement of [3H]spiperone from human dopamine D4.4 receptor expressed in CHO cells; format: cell-based; procedure, shortened: as §1
T1 sequence (P21917 whole entry): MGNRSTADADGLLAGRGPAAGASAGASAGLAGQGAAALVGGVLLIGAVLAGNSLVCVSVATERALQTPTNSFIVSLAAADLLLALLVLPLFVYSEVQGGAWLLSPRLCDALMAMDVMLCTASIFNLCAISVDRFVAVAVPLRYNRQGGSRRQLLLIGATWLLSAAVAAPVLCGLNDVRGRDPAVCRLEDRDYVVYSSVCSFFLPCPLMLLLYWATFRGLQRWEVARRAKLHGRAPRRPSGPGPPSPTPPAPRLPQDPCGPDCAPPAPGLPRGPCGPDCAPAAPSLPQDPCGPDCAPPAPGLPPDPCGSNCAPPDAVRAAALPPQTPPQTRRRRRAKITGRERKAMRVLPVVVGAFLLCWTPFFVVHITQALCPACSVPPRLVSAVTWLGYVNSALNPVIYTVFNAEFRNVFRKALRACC

D(1A) dopamine receptor = D(1A) dopamine receptor (Homo sapiens, UniProt P21728); assay: Displacement of [3H]SCH 23390 from human dopamine D1 receptor
Procedure, shortened: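 Competition binding at cloned human receptors of the D1 family with [3H]SCH 23390 as radioligand; test ligand displacement expressed as Ki.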

Sequence of D(1B) dopamine receptor (P21918 whole entry): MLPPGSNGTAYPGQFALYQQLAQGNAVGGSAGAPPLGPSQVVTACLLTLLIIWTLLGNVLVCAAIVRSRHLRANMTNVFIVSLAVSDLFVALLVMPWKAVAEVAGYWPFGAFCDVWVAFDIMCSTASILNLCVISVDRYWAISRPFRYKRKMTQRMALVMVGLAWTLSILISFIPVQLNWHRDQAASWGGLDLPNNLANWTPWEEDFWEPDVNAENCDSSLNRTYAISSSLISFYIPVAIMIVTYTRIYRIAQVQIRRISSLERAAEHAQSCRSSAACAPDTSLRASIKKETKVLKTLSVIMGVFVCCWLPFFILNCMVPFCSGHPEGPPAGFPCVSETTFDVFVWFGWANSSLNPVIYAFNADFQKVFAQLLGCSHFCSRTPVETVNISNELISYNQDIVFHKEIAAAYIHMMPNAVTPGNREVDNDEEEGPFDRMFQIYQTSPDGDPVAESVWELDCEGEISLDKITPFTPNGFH
Sequence of D(1A) dopamine receptor (P21728 whole entry): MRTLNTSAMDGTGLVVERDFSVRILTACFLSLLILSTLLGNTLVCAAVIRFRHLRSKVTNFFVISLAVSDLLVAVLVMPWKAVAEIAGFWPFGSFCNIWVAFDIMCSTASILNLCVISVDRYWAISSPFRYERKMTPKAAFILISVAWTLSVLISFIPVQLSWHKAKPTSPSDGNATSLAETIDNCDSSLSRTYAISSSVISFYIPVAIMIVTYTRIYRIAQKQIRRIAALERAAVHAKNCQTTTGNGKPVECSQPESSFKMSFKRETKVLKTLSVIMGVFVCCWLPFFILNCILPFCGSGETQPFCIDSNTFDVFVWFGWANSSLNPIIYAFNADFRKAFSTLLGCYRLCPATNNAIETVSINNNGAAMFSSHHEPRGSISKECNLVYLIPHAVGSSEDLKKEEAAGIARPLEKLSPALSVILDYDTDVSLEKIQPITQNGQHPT
Sequence of D(2) dopamine receptor (P14416 whole entry): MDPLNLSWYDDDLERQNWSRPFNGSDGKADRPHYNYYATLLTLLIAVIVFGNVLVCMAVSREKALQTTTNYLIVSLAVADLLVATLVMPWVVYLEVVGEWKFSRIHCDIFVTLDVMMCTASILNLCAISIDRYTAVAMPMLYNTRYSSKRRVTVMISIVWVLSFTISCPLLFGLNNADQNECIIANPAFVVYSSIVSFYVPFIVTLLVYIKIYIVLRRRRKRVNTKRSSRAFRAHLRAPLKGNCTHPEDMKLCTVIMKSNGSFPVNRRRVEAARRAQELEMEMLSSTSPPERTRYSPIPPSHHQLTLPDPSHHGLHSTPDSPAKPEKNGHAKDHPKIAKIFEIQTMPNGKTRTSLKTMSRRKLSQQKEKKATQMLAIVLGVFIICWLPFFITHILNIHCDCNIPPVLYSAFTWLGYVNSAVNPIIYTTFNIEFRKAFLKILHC
Sequence of D(3) dopamine receptor (P35462 whole entry): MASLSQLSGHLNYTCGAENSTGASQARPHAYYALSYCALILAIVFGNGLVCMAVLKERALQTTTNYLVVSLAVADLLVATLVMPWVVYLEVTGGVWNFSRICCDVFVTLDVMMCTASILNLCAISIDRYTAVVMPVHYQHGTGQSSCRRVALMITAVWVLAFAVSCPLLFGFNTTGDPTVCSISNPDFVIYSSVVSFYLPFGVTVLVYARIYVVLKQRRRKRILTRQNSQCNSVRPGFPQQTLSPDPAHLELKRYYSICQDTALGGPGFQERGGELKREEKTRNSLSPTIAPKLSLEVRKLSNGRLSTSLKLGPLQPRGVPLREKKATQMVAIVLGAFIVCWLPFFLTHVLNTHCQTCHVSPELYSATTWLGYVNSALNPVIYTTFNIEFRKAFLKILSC

| Ki (D(3) dopamine receptor) | Ki (D(2) dopamine receptor) | Ki (D(1B) dopamine receptor) | Ki (D(4) dopamine receptor) | Ki (D(1A) dopamine receptor) | SMILES |
| --- | --- | --- | --- | --- | --- |
| > 10000 nM | > 10000 nM | > 10000 nM | > 10000 nM | > 10000 nM | COc1ccc2c(c1)CCCN1CCCc3ccccc3C21 (stereo unspecified) |
| – | – | 54 nM | – | – | COc1ccc2c(c1)CCN(C)CCc1ccccc1C2 |
| > 10000 nM | > 10000 nM | > 10000 nM | > 10000 nM | > 10000 nM | COc1cc2c(cc1Cl)CCN1CCCc3ccccc3C21 (stereo unspecified) |
| 6900 nM | 857 nM | 314 nM | 4260 nM | 291 nM | Oc1ccc2c(c1)CCCNCCc1ccccc1C2 |
| > 10000 nM | > 10000 nM | > 10000 nM | > 10000 nM | > 10000 nM | COc1ccc(CCN2CCCc3ccccc3C2)cc1Cl |
| 100 nM | 74 nM | 9.8 nM | 60.1 nM | 3.2 nM | CN1CCCc2ccccc2Cc2ccc(O)cc2CC1 |
| 6120 nM | 518 nM | 17 nM | 2260 nM | 13.9 nM | CN1CCCc2cc(O)ccc2Cc2ccccc2CC1 |
| 3140 nM | 25 nM | 55 nM | 1100 nM | 29.4 nM | COc1ccc2c(c1)CCCN(C)CCc1ccccc1C2 |
| 14800 nM | 1030 nM | 510 nM | 5050 nM | 579 nM | COc1cc2c(cc1OC)Cc1ccccc1CCCN(C)CC2 |
| 23900 nM | 1400 nM | 75 nM | 2760 nM | 137 nM | COc1ccc2c(c1)Cc1ccccc1CCCN(C)CC2 |
| 776 nM | 63 nM | 69 nM | 3750 nM | 70 nM | CN1CCCc2ccccc2Cc2cc(O)ccc2CC1 |
| 3960 nM | 382 nM | 95 nM | 422 nM | 83 nM | CN1CCCc2ccccc2Cc2ccc(O)cc2CCC1 |
| 1350 nM | 172 nM | 53 nM | 2870 nM | 23.5 nM | COc1ccc2c(c1)CCCN(C)CCCc1ccccc1C2 |
| 507 nM | 87 nM | 4.6 nM | 271 nM | 18.5 nM | COc1ccc2c(c1)CCN(C)CCCc1ccccc1C2 |
